pIC50: −log10 of the molar value. Converted amounts (≈) assume the structure as drawn.
Key:
[1] = target: T1, Kinesin-like protein KIF11 (Homo sapiens, UniProt P52732); experiment: Inhibition of C-terminal His-tagged KSP ATPase motor domain (unknown origin) expressed in bacteria incubated for 30 mins prior to ATP addition measured after 15 mins by luminescence assay
T1 sequence (P52732 whole entry): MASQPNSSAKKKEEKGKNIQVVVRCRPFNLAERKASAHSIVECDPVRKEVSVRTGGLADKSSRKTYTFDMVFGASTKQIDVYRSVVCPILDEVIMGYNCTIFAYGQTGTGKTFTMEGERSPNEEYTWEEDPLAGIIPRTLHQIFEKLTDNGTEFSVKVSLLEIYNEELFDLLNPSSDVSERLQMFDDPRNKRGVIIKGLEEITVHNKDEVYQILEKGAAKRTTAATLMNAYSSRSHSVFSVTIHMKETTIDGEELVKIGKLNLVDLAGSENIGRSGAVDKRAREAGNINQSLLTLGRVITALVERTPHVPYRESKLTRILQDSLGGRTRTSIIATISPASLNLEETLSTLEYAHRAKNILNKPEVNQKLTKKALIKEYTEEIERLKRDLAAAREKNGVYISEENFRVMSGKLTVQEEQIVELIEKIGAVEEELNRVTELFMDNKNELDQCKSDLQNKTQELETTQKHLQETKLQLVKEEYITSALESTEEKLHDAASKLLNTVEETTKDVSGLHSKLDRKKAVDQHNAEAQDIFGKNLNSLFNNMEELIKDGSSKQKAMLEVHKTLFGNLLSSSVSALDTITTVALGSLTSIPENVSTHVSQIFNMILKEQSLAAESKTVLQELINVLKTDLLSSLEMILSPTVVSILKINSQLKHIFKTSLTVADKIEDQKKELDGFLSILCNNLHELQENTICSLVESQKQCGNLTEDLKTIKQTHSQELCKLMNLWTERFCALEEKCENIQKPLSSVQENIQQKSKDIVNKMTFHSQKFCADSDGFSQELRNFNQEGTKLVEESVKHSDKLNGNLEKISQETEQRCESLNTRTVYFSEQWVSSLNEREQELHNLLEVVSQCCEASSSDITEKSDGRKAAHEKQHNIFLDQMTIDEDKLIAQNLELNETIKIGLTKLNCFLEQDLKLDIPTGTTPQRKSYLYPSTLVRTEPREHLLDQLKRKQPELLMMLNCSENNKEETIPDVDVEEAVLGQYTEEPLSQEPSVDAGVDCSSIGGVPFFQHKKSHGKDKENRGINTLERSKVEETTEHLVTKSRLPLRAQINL

[2] = Thermodynamic solubility of the compound in 50% EtOH/1/15 M phosphate buffer at pH 7.4 after 48 hrs by HPLC analysis; assay type: physicochemical; conditions: read-out: Therm_solubility
Procedure, shortened: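 Solid compound in 0.5 mL of 1/15 M phosphate buffer (pH 7.4) plus 0.5 mL EtOH was shaken 48 h at 25 °C and filtered. m-Cresol internal standard was added (0.05 mg/mL final), the sample diluted in DMF and analysed by HPLC-UV at 254 nm. Concentration came from the peak-area ratio against a calibration curve, corrected for dilution.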

[3] = Thermodynamic solubility of the compound in 1/15 M phosphate buffer at pH 7.4 after 48 hrs by HPLC analysis; assay type: physicochemical; conditions: read-out: Therm_solubility
Procedure, shortened: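 Solid compound in 1.0 mL of 1/15 M phosphate buffer (pH 7.4) was shaken 48 h at 25 °C and filtered. m-Cresol internal standard was added (0.05 mg/mL final), the sample diluted in DMF and run on HPLC with UV at 254 nm. Concentration came from the sample/standard peak-area ratio against a calibration curve, corrected for dilution.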

[4] = Retention time of the compound by HPLC analysis; assay type: physicochemical
Procedure, shortened: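 Reverse-phase C18 HPLC (4.6 × 250 mm), eluted with a linear 30–70% MeCN gradient over 40 min in 0.1% TFA.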

A549 = experiment: Antiproliferative activity against human A549 cells assessed as growth inhibition after 72 hrs by MTS assay; assay type: functional, cell-based; conditions: A549, 72 h
Procedure, shortened: (§1)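 Media with 10% FBS at 37 °C, 5% CO2: A549 in DMEM (500 cells/well), HCT-116 in McCoy's 5A and MCF-7 in EMEM (5000 cells/well each). Cells settled 6 h, then got graded compound concentrations (0.1% final DMSO) for 72 h. After washing into phenol-red-free medium (1 h), MTS was added for 40 min and A490 read. IC50 came from mean inhibition rates of ≥3 experiments.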

HCT-116 = experiment: Antiproliferative activity against human HCT116 cells assessed as growth inhibition after 72 hrs by MTS assay; assay type: functional, cell-based; conditions: HCT-116, 72 h; procedure, shortened: as §1
MCF7 = experiment: Antiproliferative activity against human MCF7 cells assessed as growth inhibition after 72 hrs by MTS assay; assay type: functional, cell-based; conditions: MCF7, 72 h; procedure, shortened: as §1

| pIC50 [1] | Compound | other results |
| --- | --- | --- |
| 6.54 | O=C1COc2cc(Nc3cccc(C(F)(F)F)c3)ccc2N1 | – |
| 6.37 | CC(C)c1cccc(Nc2ccc3c(c2)CCC(=O)N3)c1 | – |
| 7.17 | O=C1CCc2cc(Nc3cc(C(F)(F)F)ccn3)ccc2N1 | solubility thermodynamic at 48 h [2]: 3510 µg/mL (≈ 11400 µM); solubility thermodynamic at 48 h [3]: 6.12 µg/mL (≈ 19.9 µM); Retention_time [4]: 7 min; pIC50 (A549): 5.60; pIC50 (HCT-116): 5.36; pIC50 (MCF7): 5.10 |
| 6.72 | FC(F)(F)c1cccc(Nc2ccc3c(c2)CCC(=S)N3)c1 | – |
| < 5.20 | COc1cccc(Nc2ccc3c(c2)CCC(=O)N3)c1 | – |
| < 5.20 | O=[N+]([O-])c1cccc(Nc2cccc(C(F)(F)F)c2)c1 | – |
| < 5.20 | O=C1CCc2cc(Sc3cccc(C(F)(F)F)c3)ccc2N1 | – |
| < 5.20 | O=C1CCc2ccc(Nc3cccc(C(F)(F)F)c3)cc2N1 | – |
| 6.26 | Nc1ccc2[nH]c3cc(C(F)(F)F)ccc3c2c1 | – |
| < 5.20 | O=C1CCc2cc(Nc3cccc(Oc4ccccc4)c3)ccc2N1 | – |
| < 5.20 | O=C1CCc2cc(Sc3ccc(C(F)(F)F)cc3)ccc2N1 | – |
| 7.07 | CC(=O)Nc1ccc2c(c1)[nH]c1cc(C(F)(F)F)ccc12 | – |
| 6.04 | O=C1CCc2cc(Nc3cccc(C(F)(F)F)c3)c(F)cc2N1 | – |
| 6.36 | O=C1CCc2cc(Nc3cccc([N+](=O)[O-])c3)ccc2N1 | – |
| 6.48 | O=C1CCc2cc(Nc3ccc(C(F)(F)F)cc3)ccc2N1 | – |
| 7.35 | O=C1CCc2cc(Nc3cccc(C(F)(F)F)c3)ccc2N1 | solubility thermodynamic at 48 h [2]: 1800 µg/mL (≈ 5880 µM); solubility thermodynamic at 48 h [3]: < 1 µg/mL; Retention_time [4]: 24.4 min; pIC50 (A549): 5.38; pIC50 (HCT-116): 5.05; pIC50 (MCF7): 4.96 |
| < 5.20 | NC(=O)Nc1cccc(Nc2cccc(C(F)(F)F)c2)c1 | – |
| < 5.20 | O=C1CCc2cc(Nc3cc(C(F)(F)F)cc(C(F)(F)F)c3)ccc2N1 | – |
| 5.92 | O=C1CCc2cc(Nc3cccc(OC(F)(F)F)c3)ccc2N1 | – |
| 7.30 | O=C1CCCc2cc(Nc3cccc(C(F)(F)F)c3)ccc2N1 | solubility thermodynamic at 48 h [2]: 7390 µg/mL (≈ 23100 µM); solubility thermodynamic at 48 h [3]: < 1 µg/mL; Retention_time [4]: 27 min; pIC50 (A549): 5.35; pIC50 (HCT-116): 5.24; pIC50 (MCF7): 5.41 |
| < 5.20 | O=C1CCc2cc(Nc3cccc(C(=O)O)c3)ccc2N1 | – |
| 5.15 | FC(F)(F)c1cccc(Nc2cccnc2)c1 | solubility thermodynamic at 48 h [2]: 14300 µg/mL (≈ 60000 µM); solubility thermodynamic at 48 h [3]: 10.8 µg/mL (≈ 45.3 µM) |
| < 5.20 | O=C1CCc2cc(Oc3ccc(C(F)(F)F)cc3)ccc2N1 | – |
| < 5.20 | O=C1CCc2c(cccc2Nc2cccc(C(F)(F)F)c2)N1 | – |
| – | FC(F)(F)c1ccc2c(c1)[nH]c1cnccc12 | solubility thermodynamic at 48 h [2]: 472 µg/mL (≈ 2000 µM); solubility thermodynamic at 48 h [3]: < 1 µg/mL |
| < 5.20 | O=C1CCc2cc(Nc3ccccc3)ccc2N1 | – |
| < 5.20 | COC(=O)c1cccc(Nc2ccc3c(c2)CCC(=O)N3)c1 | – |

| pIC50 [1] | Compound | other results |
| --- | --- | --- |
| 5.44 | O=C1Cc2cc(Nc3cccc(C(F)(F)F)c3)ccc2N1 | – |
| 5.70 | O=C1CCc2cc(Oc3cccc(C(F)(F)F)c3)ccc2N1 | – |
| 7.37 | O=[N+]([O-])c1ccc2[nH]c3cc(C(F)(F)F)ccc3c2c1 | – |
| 6.09 | CCc1cccc(Nc2ccc3c(c2)CCC(=O)N3)c1 | – |
| – | FC(F)(F)c1ccc2c(c1)[nH]c1ccncc12 | solubility thermodynamic at 48 h [2]: 1760 µg/mL (≈ 7450 µM); solubility thermodynamic at 48 h [3]: 3.16 µg/mL (≈ 13.4 µM) |
| 6.09 | O=c1[nH]c2ccc(Nc3cccc(C(F)(F)F)c3)cc2s1 | – |
| < 5.20 | Nc1cccc(Nc2ccc3c(c2)CCC(=O)N3)c1 | – |
| 6.41 | NC(=O)Nc1ccc(Nc2cccc(C(F)(F)F)c2)cc1 | – |
| < 5.20 | O=C1COc2ccc(Nc3cccc(C(F)(F)F)c3)cc2N1 | – |
| < 5.20 | CN1C(=O)CCc2cc(Nc3cccc(C(F)(F)F)c3)ccc21 | – |
| 5.49 | O=[N+]([O-])c1ccc(Nc2cccc(C(F)(F)F)c2)cc1 | – |
| 6.57 | Nc1ccc2c(c1)[nH]c1cc(C(F)(F)F)ccc12 | – |
| 6.80 | CC(C)(C)c1cccc(Nc2ccc3c(c2)CCC(=O)N3)c1 | – |
| < 5.20 | Nc1ccc(Nc2cccc(C(F)(F)F)c2)cc1 | – |
| < 5.20 | O=c1[nH]c2ccc(Nc3cccc(C(F)(F)F)c3)cc2o1 | – |
| < 5.20 | FC(F)(F)c1cccc(Nc2ccncc2)c1 | solubility thermodynamic at 48 h [2]: 24000 µg/mL (≈ 101000 µM); solubility thermodynamic at 48 h [3]: 264 µg/mL (≈ 1110 µM) |
| 7.30 | O=C1CCCc2cc(Nc3cc(C(F)(F)F)ccn3)ccc2N1 | solubility thermodynamic at 48 h [2]: 4820 µg/mL (≈ 15000 µM); solubility thermodynamic at 48 h [3]: 8.07 µg/mL (≈ 25.1 µM); Retention_time [4]: 10.8 min; pIC50 (A549): 5.30; pIC50 (HCT-116): 5.19; pIC50 (MCF7): 5.04 |
| < 5.20 | Nc1cccc(Nc2cccc(C(F)(F)F)c2)c1 | – |
| 5.34 | O=c1ccc2ccc(Nc3cccc(C(F)(F)F)c3)cc2[nH]1 | – |
| 6.37 | O=C1CCc2cc(Nc3cccc(C(F)(F)F)c3)cc(F)c2N1 | – |
| < 5.20 | O=C1CCc2cc(Nc3cccc(O)c3)ccc2N1 | – |
| 7.29 | O=C1CSc2cc(Nc3cccc(C(F)(F)F)c3)ccc2N1 | solubility thermodynamic at 48 h [2]: 1700 µg/mL (≈ 5240 µM); solubility thermodynamic at 48 h [3]: < 1 µg/mL; Retention_time [4]: 28.2 min; pIC50 (A549): 5.39; pIC50 (HCT-116): 5.17; pIC50 (MCF7): 5.19 |
| < 5.20 | O=C1CCc2cc(Nc3cccc(-c4ccccc4)c3)ccc2N1 | – |
| – | FC(F)(F)c1ccc2c(c1)[nH]c1ccccc12 | solubility thermodynamic at 48 h [2]: 424 µg/mL (≈ 1800 µM); solubility thermodynamic at 48 h [3]: < 1 µg/mL |
| < 5.20 | O=C1CCc2cc(Nc3ccccc3C(F)(F)F)ccc2N1 | – |
| 7.46 | O=C1CSc2cc(Nc3cc(C(F)(F)F)ccn3)ccc2N1 | solubility thermodynamic at 48 h [2]: 669 µg/mL (≈ 2060 µM); solubility thermodynamic at 48 h [3]: 1.11 µg/mL (≈ 3.41 µM); Retention_time [4]: 13.8 min; pIC50 (A549): 5.82; pIC50 (HCT-116): 5.59; pIC50 (MCF7): 5.55 |

From ChEMBL document CHEMBL3286205, “Optimization of diaryl amine derivatives as kinesin spindle protein inhibitors” (Bioorg Med Chem, 2014)
